Series [1] addresses T1, Trypsin (Homo sapiens, UniProt P07477+P07478+P35030). As to the kind of experiment: Inhibition of trypsin (unknown origin) using chromogenic H-D-Ile-L-Pro-L-Arg-p-nitoraniline as substrate by […]. The format is protein assay.
Series [2] has as its target T2, Epithelial sodium channel subunit alpha (Homo sapiens, UniProt P37088).
T2 sequence (P37088 whole entry): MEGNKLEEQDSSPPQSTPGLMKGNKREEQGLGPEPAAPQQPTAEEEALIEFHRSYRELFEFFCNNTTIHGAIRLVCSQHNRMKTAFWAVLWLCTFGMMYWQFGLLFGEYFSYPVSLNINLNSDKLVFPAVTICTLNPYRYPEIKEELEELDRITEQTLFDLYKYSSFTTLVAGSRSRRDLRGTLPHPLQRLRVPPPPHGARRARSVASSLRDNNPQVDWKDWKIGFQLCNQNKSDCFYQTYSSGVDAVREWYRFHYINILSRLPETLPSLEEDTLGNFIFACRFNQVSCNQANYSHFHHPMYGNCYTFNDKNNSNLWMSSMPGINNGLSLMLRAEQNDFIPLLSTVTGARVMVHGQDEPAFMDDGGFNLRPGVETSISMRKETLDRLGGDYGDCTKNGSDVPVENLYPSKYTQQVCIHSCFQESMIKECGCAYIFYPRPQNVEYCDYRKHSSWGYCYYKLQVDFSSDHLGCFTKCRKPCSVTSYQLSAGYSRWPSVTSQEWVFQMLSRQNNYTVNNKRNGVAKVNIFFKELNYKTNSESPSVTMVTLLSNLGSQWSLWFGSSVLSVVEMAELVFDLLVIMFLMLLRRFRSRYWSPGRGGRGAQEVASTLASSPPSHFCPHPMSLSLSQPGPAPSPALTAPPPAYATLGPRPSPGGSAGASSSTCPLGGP
The series can be described thus: Inhibition of S-3969-stimulated recombinant human ENaC alpha subunit expressed in HEK293 cells at 10 uM preincubated for 5 mins followed by S-3969 stimulation by FLIPR assay. To be noted: hek293, 10 µM. The format is cell-based. The procedure, abridged:
(§1)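 HEK-293 cells transfected with human ENaC α, β and γ cDNA together, plated at 20 000 cells/well, incubated overnight at 37 °C. Loaded with membrane-potential red dye for 30 min at 37 °C. Compound preincubated 5 min in HEPES-buffered salt solution (pH 7.4, 0.3% DMSO), then stimulated with 1 µM S-3969, read on FLIPR. Signal normalized to agonist alone (100%) and agonist plus 30 µM benzamil (0%). n = 4 wells.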

The target in series [3] is T3, Epithelial sodium channel subunit beta (Homo sapiens, UniProt P51168).
T3 sequence (P51168 whole entry): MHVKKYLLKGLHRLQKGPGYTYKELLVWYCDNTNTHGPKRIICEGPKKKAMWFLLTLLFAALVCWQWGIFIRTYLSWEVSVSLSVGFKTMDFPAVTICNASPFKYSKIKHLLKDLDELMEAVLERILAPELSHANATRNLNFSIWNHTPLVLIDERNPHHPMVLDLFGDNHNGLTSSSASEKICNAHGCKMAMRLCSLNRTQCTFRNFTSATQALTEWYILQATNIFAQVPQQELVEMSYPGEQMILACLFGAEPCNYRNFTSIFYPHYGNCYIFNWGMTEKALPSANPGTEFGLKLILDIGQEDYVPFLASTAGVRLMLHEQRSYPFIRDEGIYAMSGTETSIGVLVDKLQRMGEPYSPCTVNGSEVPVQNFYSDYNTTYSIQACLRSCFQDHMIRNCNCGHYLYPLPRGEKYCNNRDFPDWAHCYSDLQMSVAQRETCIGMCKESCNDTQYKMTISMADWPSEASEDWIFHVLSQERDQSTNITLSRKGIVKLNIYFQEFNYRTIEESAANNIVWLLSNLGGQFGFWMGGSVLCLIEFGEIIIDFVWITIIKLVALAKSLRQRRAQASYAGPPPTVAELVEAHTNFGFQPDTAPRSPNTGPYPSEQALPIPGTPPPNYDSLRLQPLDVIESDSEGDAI
The series can be described thus: Inhibition of S-3969-stimulated recombinant human ENaC beta subunit expressed in HEK293 cells at 10 uM preincubated for 5 mins followed by S-3969 stimulation by FLIPR assay. The format is cell-based. The conditions noted are these: hek293, 10 µM. The procedure, abridged: as §1

A further series deals with MDA-MB-231. The series can be described thus: Cytotoxicity against human MDA-MB-231 cells assessed as reduction in cell viability after 48 hrs by CellTiter 96 Aqueous One solution cell proliferation assay. To be noted: MDA-MB-231, 48 h. The format is functional, cell-based. The essentials: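 Cells grown in DMEM high glucose with 10% heat-inactivated FCS, seeded at 5000/well and left 18 h. Compounds added at 1 nM–100 µM final (0.2% vehicle), n = 4 wells per concentration, with colour blanks. After 48 h, MTS reagent added for 2 h and A490 read. IC50 from a variable-slope sigmoidal fit.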

For another series, the system named is Homo sapiens. The series can be described thus: Antitumor activity against human PSC xenografted in BALB/c nu/nu mouse co-implanted with human AsPC1 cells assessed as reduction in tumor volume at 10 mg/kg/day, ip measured after 28 days post first dose. The series is classed as functional, organism-based. The procedure, abridged: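 Orthotopic AsPC-1 plus human stellate cell co-implant (1×10^6 each) in the pancreatic tail of female nude BALB/c nu/nu mice. From day 7, dosed for 4 weeks (n = 4/group) with 10 mg/kg/day ip in acetate pH 5.5/DMSO/Kolliphor vehicle, or gemcitabine 75 mg/kg gavage twice weekly. Tumors resected at 4 weeks after first injection and measured with calipers by two observers. Volume = 1/2(length×breadth×width). Mean ± SEM.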
In general terms: Xenograft models place foreign cells or tissue in a host animal.

Series [4] concerns the target T1, Trypsin. The series can be described thus: Inhibition of trypsin (unknown origin) at 10 nM to 33.3 uM after 30 mins by gel-based ABPP assay. The series is classed as protein assay.
The next series has as its target Plasma kallikrein (Homo sapiens, UniProt P03952). The series can be described thus: Inhibition of plasma kallikrein (unknown origin) at 10 nM to 33.3 uM after 30 mins by gel-based ABPP assay.
The subject of another series is HT-1080. As to the kind of experiment: Antimetastatic activity against luciferase-tagged human HT1080 cells xenografted in NOD.Cg-Prkdc-IL2rg<tm1Wjl>SzJAusb mouse assessed as inhibition of late-stage lung metastasis at 7.5 mg/kg/day, ip administered […] measured day 21. The series is classed as functional. To be noted: HT-1080, ip. The procedure, abridged:
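2.5 × 10^5 luciferase-tagged HT-1080 cells in PBS given by lateral tail vein on day 0. Daily ip dosing at 7.5 mg/kg from day -1 to day 20 (vehicle 50 mM acetate pH 5.5, 7.5% DMSO, 0.75% Tween80). Lungs harvested at day 21, homogenized, and tumour burden measured by luciferase assay. n = 4–6; one-way ANOVA with Dunnett's test.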

Each structure is given as a SMILES string. Active and inactive are the calls of the source. No cut-off for these calls is given here.

Plasma kallikrein, sequence (P03952 20-390 limits assumed): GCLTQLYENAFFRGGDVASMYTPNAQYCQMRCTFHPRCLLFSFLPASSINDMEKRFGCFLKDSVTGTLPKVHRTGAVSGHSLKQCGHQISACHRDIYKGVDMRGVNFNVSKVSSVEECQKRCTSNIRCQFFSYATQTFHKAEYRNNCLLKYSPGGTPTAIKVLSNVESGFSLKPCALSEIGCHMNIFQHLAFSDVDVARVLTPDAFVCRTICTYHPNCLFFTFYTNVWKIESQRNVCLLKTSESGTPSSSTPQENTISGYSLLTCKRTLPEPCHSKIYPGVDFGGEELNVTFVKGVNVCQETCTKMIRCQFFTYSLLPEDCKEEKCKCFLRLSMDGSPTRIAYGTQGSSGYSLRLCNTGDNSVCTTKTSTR
Plasma kallikrein, sequence (P03952 391-638 limits assumed): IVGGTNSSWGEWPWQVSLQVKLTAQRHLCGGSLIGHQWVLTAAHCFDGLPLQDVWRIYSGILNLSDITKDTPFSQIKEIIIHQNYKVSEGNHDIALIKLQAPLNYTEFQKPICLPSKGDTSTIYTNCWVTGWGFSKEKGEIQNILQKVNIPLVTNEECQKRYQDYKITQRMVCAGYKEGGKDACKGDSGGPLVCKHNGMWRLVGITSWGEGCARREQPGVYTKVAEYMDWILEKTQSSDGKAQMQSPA

For the compound `N=C(N)NC(=O)c1nc(Cl)c(N2CCCCCC2)nc1N` [N,N-HEXAMETHYLENEAMILORIDE], the half-maximal inhibitory concentration (IC50) (in general, the concentration needed to halve the response being measured) on Trypsin [1] was over 10 µM; with MDA-MB-231, 27.3 µM. Also, the “inhibition (INH)” value in series [2] and in series [3] was “Not Active” in each case.

For the compound `N=C(N)NC(=O)c1nc(-c2cc3ccccc3o2)c(N2CCCCCC2)nc1N`, in the series with Homo sapiens, the outcome was Active. On Trypsin [1], this compound had an IC50 of over 10 µM. For the same compound, the inhibition entry on Trypsin [4] and on Plasma kallikrein was “Active” in each case. Moreover, the “inhibition (INH)” value in series [2] and in series [3] was “Not Active” in each case. Moreover, in the series on HT-1080, the inhibition in vivo (in general, how much of the control response was suppressed) at 7.5 mg/kg/day was found to be 21%.

Turning to `COc1ncc(-c2nc(C(=O)NC(=N)N)c(N)nc2N2CCCCCC2)cn1`, in the series with Homo sapiens, the outcome was Active. The inhibition entry at Trypsin [4] and on Plasma kallikrein was “Active” throughout. Moreover, in the series on MDA-MB-231, the IC50 is over 100 µM. Further, in the series on HT-1080, the inhibition in vivo at 7.5 mg/kg/day is 33%.

These data come from ChEMBL document CHEMBL4196166 (J Med Chem, 2018).
